Active and inactive are the calls of the source. No cut-off for these calls is given here.
Key:
Assay type in all cases: cell-based
293T [1] = assay: Inhibition of compound-pretreated Ebolavirus GP pseudotyped in HIV virions infected in human 293T cells assessed as viral-cell entry at 60 uM after 48 hrs by luciferase gene assay relative to DMSO-treated control; design: scale not given: the % may be the effect or the level left; conditions: Zaire ebolavirus
How it was run: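 Ebola GP-pseudotyped HIV luciferase virions were mixed with compound (60 μM final) before infecting 293T cells. Medium was changed after overnight incubation, and luciferase was read from lysates at 48 h. Result is % infectivity relative to DMSO vehicle (0.1~0.2% final).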

293T [2] = assay: Inhibition of compound-pretreated Marburg GP pseudotyped in HIV virions infected in human 293T cells assessed as inhibition of viral-cell entry at 60 uM after 48 hrs by luciferase gene assay relative to DMSO-treated control; conditions: Marburgvirus
How it was run: (§1)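 HIV luciferase virions pseudotyped with Marburg GP (Lake Victoria) were preincubated with compound (60 μM final), then added to 293T, HeLa or A549 cells. Medium was replaced after overnight incubation, and lysates were read for luciferase at 48 h. Values are % of DMSO control, mean ± standard error of three independent experiments.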

293T [3] = assay: Inhibition of compound-pretreated VSV GP pseudotyped in HIV virions infected in human 293T cells assessed as inhibition of viral-cell entry after 48 hrs by luciferase gene assay relative to DMSO-treated control; conditions: Vesicular stomatitis virus
HeLa [4] = assay: Inhibition of compound-pretreated VSV GP pseudotyped in HIV virions infected in human HeLa cells assessed as inhibition of viral-cell entry after 48 hrs by luciferase gene assay relative to DMSO-treated control; conditions: Vesicular stomatitis virus
HeLa [5] = assay: (§2) Inhibition of compound-pretreated Ebolavirus GP pseudotyped in HIV virions infected in human HeLa cells assessed as inhibition of viral-cell entry after 48 hrs by luciferase gene assay relative to DMSO-treated control; conditions: Zaire ebolavirus
How it was run: (§3)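 Pseudotypes were briefly preincubated with compound at room temperature, then added to 293T or HeLa cells seeded the day before. Medium was replaced after overnight incubation, and cells were lysed at 48 h for firefly luciferase reading. Single point was 30 μM; curves spanned 3.75–120 or 3.75–60 μM. Infectivity was taken as % of DMSO control, from 3–5 independent experiments.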

[6] = as §2; conditions: Zaire ebolavirus; how it was run: as §3
A549 = assay: Inhibition of compound-pretreated Marburg GP pseudotyped in HIV virions infected in human A549 cells assessed as inhibition of viral-cell entry at 60 uM after 48 hrs by luciferase gene assay relative to DMSO-treated control; conditions: Marburgvirus; how it was run: as §1
HeLa [7] = assay: Inhibition of compound-pretreated Marburg GP pseudotyped in HIV virions infected in human HeLa cells assessed as inhibition of viral-cell entry at 60 uM after 48 hrs by luciferase gene assay relative to DMSO-treated control; conditions: Marburgvirus; how it was run: as §1
[8] = (§4) Inhibition of compound-pretreated Ebolavirus GP pseudotyped in HIV virions infected in human 293T cells assessed as inhibition of viral-cell entry after 48 hrs by luciferase gene assay relative to DMSO-treated control; conditions: Zaire ebolavirus, HEK-293T; how it was run: as §3
293T [9] = assay: as §4; conditions: Zaire ebolavirus; how it was run: as §3
HEK-293T [10] = assay: Cytotoxicity against human 293T cells infected with Ebolavirus GP pseudotyped in HIV virions assessed as effect on cell morphology at 60 uM
How it was run: (§5)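 Compounds at 60 μM final were mixed with Ebola GP-pseudotyped HIV luciferase virions and added to 293T cells. Cell morphology and growth were checked by light microscopy at 24 and 48 h post-infection. Vehicle was DMSO at 0.1~0.2% final.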

HEK-293T [11] = assay: Cytotoxicity against human 293T cells infected with Ebolavirus GP pseudotyped in HIV virions assessed as effect on cell growth at 60 uM; how it was run: as §5
HeLa [12] = assay: Inhibition of compound-pretreated VSV GP pseudotyped in HIV virions infected in human HeLa cells assessed as inhibition of viral-cell entry at 120 uM after 48 hrs by luciferase gene assay relative to DMSO-treated control; conditions: Vesicular stomatitis virus
293T [13] = assay: Inhibition of compound-pretreated VSV GP pseudotyped in HIV virions infected in human 293T cells assessed as inhibition of viral-cell entry at 120 uM after 48 hrs by luciferase gene assay relative to DMSO-treated control; conditions: Vesicular stomatitis virus
HeLa [14] = assay: Inhibition of compound-pretreated Ebolavirus GP pseudotyped in HIV virions infected in human HeLa cells assessed as inhibition of viral-cell entry at 30 uM after 48 hrs by luciferase gene assay relative to DMSO-treated control; conditions: Zaire ebolavirus; how it was run: as §3
293T [15] = assay: Inhibition of compound-pretreated Ebolavirus GP pseudotyped in HIV virions infected in human 293T cells assessed as inhibition of viral-cell entry at 30 uM after 48 hrs by luciferase gene assay relative to DMSO-treated control; conditions: Zaire ebolavirus; how it was run: as §3
HEK-293T [16] = assay: Cytotoxicity against human 293T cells infected with Ebolavirus GP pseudotyped in HIV virions assessed as cell death at 60 uM; how it was run: as §5

CCN(CC)CC(=O)NCc1cc(-c2c(C)cccc2C)no1
Activity (293T [1]): 59%

CCN(CC)CC(=O)NCc1cn(-c2c(Cl)cc(Cl)cc2Cl)nn1
Activity (293T [1]): 33%

CCN(CC)CC(=O)NCc1cc(-c2cccc([N+](=O)[O-])c2)no1
Activity (293T [1]): 37%

CCN(CC)CC(=O)NCc1cc(-c2ccc(I)cc2)no1
inhibition (293T [2]): Active
inhibition (293T [3]): inactive
inhibition (HeLa [4]): inactive
inhibition (HeLa [5]): Dose-dependent effect
IC50 [6]: 2.5 µM
inhibition (A549): Active
inhibition (HeLa [7]): Active
IC50 [8]: 2.5 µM
inhibition (293T [9]): Dose-dependent effect
Activity (293T [1]): 6%

CC(C)C(=O)NCc1cc(-c2ccc(Br)cc2)no1
Activity (293T [1]): 116%

O=C(NCc1cc(-c2ccc(Br)cc2)no1)c1ccccc1
Activity (293T [1]): 82%

CCN(CC)CC(=O)NCc1cc(-c2ccccc2)no1
Activity (293T [1]): 181%

CCN(CC)CC(=O)NCc1cn(-c2ccccc2)nn1
Activity (293T [1]): 46%

COc1ccc(-c2cc(CNC(=O)[C@@H](NC(=O)OCc3ccccc3)C(C)C)on2)cc1
Activity (293T [1]): 220%

CCN(CC)CC(=O)NCc1cn(-c2ccc(OC)cc2)nn1
Activity (293T [1]): 58%

COc1ccc(-c2cc(CNC(=O)[C@H](CC(=O)OCc3ccccc3)NC(=O)OC(C)(C)C)on2)cc1
Activity (293T [1]): 118%

COc1ccc(-c2cc(CNC(=O)[C@H](CS)NC(C)=O)on2)cc1
Activity (HEK-293T [10]): Non-toxic
Activity (HEK-293T [11]): Non-toxic
Activity (293T [1]): 421%

CCN(CC)CC(=O)NCc1cn(-c2cccc(OC)c2)nn1
Activity (293T [1]): 90%

COc1ccc(-c2cc(CNC(=O)[C@@H](NC(=O)OCc3ccccc3)C3CCCN3C(=O)OCc3ccccc3)on2)cc1 (stereo not given in full)
Activity (293T [1]): 254%

CCN(CC)CC(=O)NCc1cc(-c2ccc(OC)cc2)no1
inhibition (HeLa [12]): inactive
inhibition (293T [2]): 20%
inhibition (HeLa [5]): Dose-dependent effect
IC50 [6]: 30 µM
inhibition (A549): 20%
inhibition (HeLa [7]): 20%
inhibition (293T [13]): inactive
inhibition (HeLa [14]): > 50%
inhibition (293T [15]): > 50%
IC50 [8]: 30 µM
inhibition (293T [9]): Dose-dependent effect
Activity (293T [1]): 56%

CCN(CC)CC(=O)NCc1cc(-c2ccc(C(F)(F)F)cc2)no1
Activity (293T [1]): 24%

CCN(CC)CC(=O)NCc1cn(-c2ccc(Br)cc2)nn1
Activity (293T [1]): 18%

CCN(CC)CC(=O)NCc1cc(-c2ccc(O)cc2)no1
Activity (293T [1]): 132%

CCN(CC)CC(=O)NCc1cn(-c2ccc(OC)cc2[N+](=O)[O-])nn1
Activity (293T [1]): 92%

COc1ccc(-c2cc(CNC(=O)CBr)on2)cc1
Activity (293T [1]): 121%

CCN(CC)CC(=O)NCc1cc(-c2ccco2)no1
Activity (293T [1]): 77%

COc1ccc(-c2cc(CNC(=O)[C@H](Cc3ccccc3)NC(=O)OC(C)(C)C)on2)cc1
Activity (293T [1]): 188%

CCN(CC)CC(=O)NCc1cn(-c2c(Br)cc(Br)cc2Br)nn1
inhibition (293T [3]): inactive
inhibition (HeLa [4]): inactive
inhibition (HeLa [5]): Dose-dependent effect
IC50 [6]: 5 µM
IC50 [8]: 5 µM
inhibition (293T [9]): Dose-dependent effect
Activity (293T [1]): 3%

CCCCCCCn1cc(CNC(=O)CN(CC)CC)nn1
Activity (293T [1]): 60%

CCN(CC)CC(=O)NCc1cc(-c2ccc(OC)c(I)c2)no1
Activity (293T [1]): 4%

CCN(CC)CC(=O)NCc1cc(-c2ccc(C)cc2)no1
Activity (HEK-293T [10]): Non-toxic
Activity (HEK-293T [11]): Non-toxic
Activity (293T [1]): 381%

CCN(CC)CC(=O)NCc1cc(-c2ccc(Br)cc2)no1
Activity (293T [1]): 30%

CCC(=O)NCc1cc(-c2ccc(Br)cc2)no1
Activity (293T [1]): 99%

CCN(CC)CC(=O)NCc1cn(-c2cccc(I)c2)nn1
Activity (293T [1]): 111%

CCN(CC)CC(=O)NCc1cn(-c2ccc(Cl)cc2)nn1
Activity (293T [1]): 105%

CCN(CC)CC(=O)NCc1cc(-c2cccc(OC)c2)no1
inhibition (293T [3]): inactive
inhibition (HeLa [4]): inactive
inhibition (HeLa [5]): Dose-dependent effect
IC50 [6]: 10 µM
IC50 [8]: 10 µM
inhibition (293T [9]): Dose-dependent effect
Activity (293T [1]): 4%

CCN(CC)CC(=O)NCc1cc(-c2ccc([N+](=O)[O-])cc2)no1
Activity (293T [1]): 30%

CCN(CC)CC(=O)NCc1cc(-c2ccccc2OC)no1
Activity (293T [1]): 87%

CCN(CC)CC(=O)NCc1cc(-c2c(F)c(F)c(F)c(F)c2F)no1
Activity (293T [1]): 52%

CCN(CC)CC(=O)NCc1cc(-c2ccc(Cl)cc2)no1
Activity (293T [1]): 17%

COc1ccc(-c2cc(CNC(=O)OCC(C)C)on2)cc1
Activity (293T [1]): 118%

COc1ccc(-c2cc(CNC(=O)CNC(=O)OCc3ccccc3)on2)cc1
Activity (293T [1]): 148%

O=C(CBr)NCc1cc(-c2ccc(Br)cc2)no1
Activity (HEK-293T [16]): Toxic

CCCc1cc(CNC(=O)CN(CC)CC)on1
Activity (293T [1]): 102%

CCN(CC)CC(=O)NCc1cn(Cc2ccccc2)nn1
Activity (293T [1]): 35%

CCN(CC)CC(=O)NCc1cn(-c2ccccc2[N+](=O)[O-])nn1
Activity (293T [1]): 66%

CCN(CC)CC(=O)NCc1cn(-c2ccccc2Br)nn1
Activity (293T [1]): 19%

CCN(CC)CC(=O)NCc1cn(-c2ccc(I)cc2)nn1
inhibition (293T [2]): Active
inhibition (293T [3]): inactive
inhibition (HeLa [4]): inactive
inhibition (HeLa [5]): Dose-dependent effect
IC50 [6]: 5 µM
inhibition (A549): > 90%
inhibition (HeLa [7]): > 90%
IC50 [8]: 5 µM
inhibition (293T [9]): Dose-dependent effect
Activity (293T [1]): 4%

COc1ccc(-c2cc(CNC(=O)[C@@H](N)Cc3ccccc3)on2)cc1
Activity (293T [1]): 106%

CC(=O)NCc1cc(-c2ccc(Br)cc2)no1
Activity (HEK-293T [10]): Non-toxic
Activity (HEK-293T [11]): Non-toxic
Activity (293T [1]): 105%

CCN(CC)CC(=O)NCc1cc(-c2ccc(OC)c(OC)c2)no1
Activity (293T [1]): 160%

O=C1NC2(CCCC2)C(COc2ccccc2)O1 (stereo not given)
inhibition (HeLa [12]): Active
inhibition (293T [13]): Active
